Test results from ChEMBL document CHEMBL3593160, “Orally active ghrelin receptor inverse agonists and their actions on a rat obesity model” (Bioorg Med Chem, 2015).
Active and inactive are the calls of the source. No cut-off for these calls is given here.

How the values were obtained:
[1] = Ratio of free drug concentration in brain of Sprague-Dawley rat model of high-fat diet-induced obesity at 30 mg/kg, po BID for 3 week to IC50 for displacement of [125I]human ghrelin from rat ghrelin receptor expressed in CHO cell membranes; type: organism-based; conditions: in vivo, 504 h
Outline: (§1)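 Free concentration = total concentration × free fraction from human plasma protein binding by equilibrium dialysis. Plasma level is AUC0-24/24 h on day 1 of twice-daily oral dosing in HFD-obese SD rats. Brain level is plasma × B/P ratio from normal rats. Each is divided by the binding IC50.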

[2] = Ratio of free plasma concentration in Sprague-Dawley rat model of high-fat diet-induced obesity at 30 mg/kg, po BID for 3 week to IC50 for displacement of [125I]human ghrelin from rat ghrelin receptor expressed in CHO cell membranes; type: organism-based; conditions: in vivo, 504 h; outline: as §1
Liver microsome = assay: Metabolic stability in human liver microsomes assessed as metabolic rate at 1 uM incubated for 30 mins in presence of NADPH by LC/MS/MS method; type: ADME; conditions: 0.5 h
Rattus norvegicus [3] = assay: Inhibition of total calorie intake in Sprague-Dawley rat model of high-fat diet-induced obesity at 10 mg/kg, po BID 3 weeks; type: functional, organism-based; conditions: in the assay text read “14 days” for “3 weeks”
Outline: (§2)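 Male SD rats given a 60% fat diet for 10 weeks, habituated 3 weeks to oral vehicle, and randomized to vehicle, treatment or pair-fed groups. Oral dosing twice daily (9:30 am, 6:00 pm) as a 0.5% hydroxypropyl cellulose suspension. Body weight and daily food intake recorded before the morning dose. Pair-fed rats got the previous day's treated-group mean intake plus vehicle.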

Rattus norvegicus [4] = assay: Total clearance in Sprague-Dawley rat at 1 mg/kg, iv by LC/MS/MS method; type: ADME, organism-based; conditions: in vivo
Outline: (§3)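 Non-fasted SD rats (n = 3/group) dosed 10 mg/kg orally or 1 mg/kg iv in 5% DMSO/10% HPCD in saline. Heparinized plasma sampled 0.08 (iv only) to 24 h. Parameters by noncompartmental analysis.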

[5] = Ratio of free drug concentration in brain of Sprague-Dawley rat model of high-fat diet-induced obesity at 10 mg/kg, po BID for 3 week to IC50 for displacement of [125I]human ghrelin from rat ghrelin receptor expressed in CHO cell membranes; type: organism-based; conditions: in vivo, 504 h; outline: as §1
[6] = Ratio of plasma concentration in Sprague-Dawley rat model of high-fat diet-induced obesity at 10 mg/kg, po BID for 3 week to IC50 for displacement of [125I]human ghrelin from rat ghrelin receptor expressed in CHO cell membranes; type: organism-based; conditions: in vivo, 504 h
Outline: (§4)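 Mean plasma concentration (AUC0-24/24 h, day 1 of twice-daily oral dosing in HFD-obese SD rats) divided by the binding IC50.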

[7] = Ratio of drug level in brain to plasma of Sprague-Dawley rat at 1 mg/kg, iv after 2 hrs by LC/MS/MS method; type: ADME, organism-based; conditions: read-out: BPR
[8] = Plasma concentration in Sprague-Dawley rat model of high-fat diet-induced obesity at 30 mg/kg, po BID for 3 weeks; type: ADME, organism-based
Outline: (§5)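 Male SD rats fed 60% fat diet for 10 weeks, habituated to oral vehicle dosing for 3 weeks. Compound given orally as a suspension in 0.5% hydroxypropyl cellulose at 9:30 am and 6:00 pm. Plasma levels measured on the first dosing day. AUC0-24 from these levels; mean plasma concentration = AUC0-24/24 h.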

Rattus norvegicus [9] = assay: Oral bioavailability in Sprague-Dawley rat at 10 mg/kg by LC/MS/MS method; type: ADME, organism-based; conditions: in vivo; outline: as §3
[10] = target: Growth hormone secretagogue receptor type 1 (Homo sapiens, UniProt Q92847); assay: Displacement of [125I]human ghrelin from human ghrelin receptor expressed in CHO cell membranes incubated for 30 mins by scintillation counting method
Outline: (§6)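 Membranes from CHO cells stably expressing rat or human ghrelinR (3.34 µg protein) incubated with 0.04 nM [125I]human ghrelin and varied compound concentrations for 30 min at room temperature. Buffer: 50 mM Hepes pH 7.5, 1 mM CaCl2, 5 mM MgCl2, 75 mM NaCl, 0.5% BSA. Membranes filtered and washed; bound radioactivity counted by scintillation.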

[11] = Plasma concentration in Sprague-Dawley rat model of high-fat diet-induced obesity at 10 mg/kg, po BID for 3 weeks; type: ADME, organism-based; outline: as §5
[12] = target: T1, Growth hormone secretagogue receptor type 1 (Rattus norvegicus, UniProt O08725); assay: Antagonist activity at ghrelin receptor in Sprague-Dawley rat primary pituitary cells assessed as inhibition of ghrelin-induced growth hormone secretion incubated for 15 mins by ELISA method; type: cell-based, Pituitary gland cell
Outline: (§7)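 SD rat (6–8 weeks, male) anterior pituitary cells dispersed with collagenase and papain and cultured 2 days. Cells preincubated 1.5 h in HBSS with 1% BSA, 0.25% glucose and 25 mM HEPES, then treated 15 min at 37 °C with 1 nM ghrelin present. GH in supernatant measured by ELISA. Inhibition = (C−E)/C×100.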

[13] = Ratio of free plasma concentration in Sprague-Dawley rat model of high-fat diet-induced obesity at 10 mg/kg, po BID for 3 week to IC50 for displacement of [125I]human ghrelin from rat ghrelin receptor expressed in CHO cell membranes; type: organism-based; conditions: in vivo, 504 h; outline: as §1
[14] = Drug concentration in brain of Sprague-Dawley rat model of high-fat diet-induced obesity at 30 mg/kg, po BID for 3 weeks; type: ADME, organism-based; conditions: read-out: Drug uptake
Outline: (§8)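 Brain level estimated as mean plasma concentration (AUC0-24/24 h, day 1 of twice-daily oral dosing in HFD-obese SD rats) multiplied by the B/P ratio from normal rats. The ratio divides this by the binding IC50.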

[15] = target: Growth hormone secretagogue receptor type 1 (Rattus norvegicus) (UniProt O08725); assay: Inverse agonist activity rat ghrelin receptor expressed in HEK293 cells by luciferase reporter gene assay relative to control; type: cell-based
Outline: (§9)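 HEK293 cells transiently transfected (about 5 h, Lipofectamine 2000) with rat ghrelinR vector (10 ng) and pNFAT-Luc (100 ng) per well. Compounds added in RPMI1640 with 0.1% dialyzed FBS and incubated overnight at 37 °C. Constitutive NFAT-luciferase signal read by luminescence; viability checked by AlamarBlue.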

[16] = Ratio of drug concentration in brain of Sprague-Dawley rat model of high-fat diet-induced obesity at 10 mg/kg, po BID for 3 week to IC50 for displacement of [125I]human ghrelin from rat ghrelin receptor expressed in CHO cell membranes; type: organism-based; conditions: in vivo, 504 h; outline: as §8
Rattus norvegicus [17] = assay: AUC (0 to 24 hrs) in Sprague-Dawley rat model of high-fat diet-induced obesity at 10 mg/kg, po BID for 3 weeks; type: ADME, organism-based; set-up: dose 10 mg/kg, time < 24 hr, route oral; conditions: in vivo; outline: as §5
[18] = target: T1, Growth hormone secretagogue receptor type 1; assay: Inverse agonist activity rat ghrelin receptor expressed in HEK293 cells by luciferase reporter gene assay; type: cell-based; outline: as §9
[19] = target: T1, Growth hormone secretagogue receptor type 1; assay: Displacement of [125I]human ghrelin from rat ghrelin receptor expressed in CHO cell membranes incubated for 30 mins by scintillation counting method; outline: as §6
[20] = AUC (0 to 24 hrs) in Sprague-Dawley rat model of high-fat diet-induced obesity at 30 mg/kg, po BID for 3 weeks; type: ADME, organism-based; set-up: time < 24 hr, dose 30 mg/kg, route oral; conditions: in vivo; outline: as §5
[21] = Ratio of plasma concentration in Sprague-Dawley rat model of high-fat diet-induced obesity at 30 mg/kg, po BID for 3 week to IC50 for displacement of [125I]human ghrelin from rat ghrelin receptor expressed in CHO cell membranes; type: organism-based; conditions: in vivo, 504 h; outline: as §4
[22] = Drug concentration in brain of Sprague-Dawley rat model of high-fat diet-induced obesity at 10 mg/kg, po BID for 3 weeks; type: ADME, organism-based; conditions: read-out: Drug uptake; outline: as §8
Rattus norvegicus [23] = assay: Inhibition of total calorie intake in Sprague-Dawley rat model of high-fat diet-induced obesity at 30 mg/kg, po BID 3 weeks; type: functional, organism-based; conditions: in the assay text read “14 days” for “3 weeks”; outline: as §2
[24] = Ratio of drug concentration in brain of Sprague-Dawley rat model of high-fat diet-induced obesity at 30 mg/kg, po BID for 3 week to IC50 for displacement of [125I]human ghrelin from rat ghrelin receptor expressed in CHO cell membranes; type: organism-based; conditions: in vivo, 504 h; outline: as §8
[25] = target: Growth hormone secretagogue receptor type 1 (Rattus norvegicus) (UniProt O08725); assay: Antagonist activity at ghrelin receptor in Sprague-Dawley rat primary pituitary cells assessed as inhibition of ghrelin-induced growth hormone secretion incubated for 15 mins by ELISA method relative to control; type: cell-based; conditions: Pituitary gland cell; outline: as §7
[26] = target: T1, Growth hormone secretagogue receptor type 1; assay: Antagonist activity at rat ghrelin receptor expressed in CHO cells assessed as blocking of human ghrelin-induced response by FLIPR based intracellular Ca2+ mobilization assay; type: functional, cell-based
Outline: (§10)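 CHO cells stably expressing rat ghrelinR, loaded with Calcium 3 dye for 2.5 h at room temperature in HBSS with 20 mM Hepes, 2.5 mM probenecid and 1 mg/mL BSA. Compound added, then 1 nM human ghrelin. Response taken as peak fluorescence minus basal.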

[27] = target: Growth hormone secretagogue receptor type 1 (Rattus norvegicus) (UniProt O08725); assay: Antagonist activity at rat ghrelin receptor expressed in CHO cells assessed as blocking of human ghrelin-induced response by FLIPR based intracellular Ca2+ mobilization assay relative to control; type: functional, cell-based; outline: as §10
[28] = Protein binding in human plasma at 10 uM incubated for 4 hrs by equilibrium dialysis; type: ADME, cell-free; conditions: read-out: PPB
Outline: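 10 µM compound in human plasma dialysed against DPBS pH 7.4 for 4 h at 37 °C by rapid equilibrium dialysis. Plasma and buffer fractions acetonitrile-extracted and quantified by LC/MS/MS.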

Rattus norvegicus [29] = assay: Inhibition of daily weight gain in Sprague-Dawley rat model of high-fat diet-induced obesity at 30 mg/kg, po BID for14 days; type: functional, organism-based; outline: as §2
[30] = Total clearance in ICR mouse by LC/MS/MS method; type: ADME, organism-based; conditions: in vivo
[31] = Oral bioavailability in ICR mouse by LC/MS/MS method; type: ADME, organism-based; conditions: in vivo

Sequence of Growth hormone secretagogue receptor type 1 (Homo sapiens, UniProt Q92847) (Q92847 whole entry): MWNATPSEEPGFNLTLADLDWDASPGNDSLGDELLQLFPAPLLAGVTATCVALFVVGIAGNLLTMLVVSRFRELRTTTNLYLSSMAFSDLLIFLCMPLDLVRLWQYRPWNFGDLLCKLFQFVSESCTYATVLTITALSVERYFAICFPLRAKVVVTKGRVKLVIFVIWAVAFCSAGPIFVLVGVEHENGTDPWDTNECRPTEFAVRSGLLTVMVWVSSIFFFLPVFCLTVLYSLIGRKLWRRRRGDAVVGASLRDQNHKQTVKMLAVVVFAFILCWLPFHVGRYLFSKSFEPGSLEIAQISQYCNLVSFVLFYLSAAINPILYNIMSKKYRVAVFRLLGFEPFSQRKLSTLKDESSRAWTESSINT
Sequence of Growth hormone secretagogue receptor type 1 (Rattus norvegicus) (O08725 whole entry): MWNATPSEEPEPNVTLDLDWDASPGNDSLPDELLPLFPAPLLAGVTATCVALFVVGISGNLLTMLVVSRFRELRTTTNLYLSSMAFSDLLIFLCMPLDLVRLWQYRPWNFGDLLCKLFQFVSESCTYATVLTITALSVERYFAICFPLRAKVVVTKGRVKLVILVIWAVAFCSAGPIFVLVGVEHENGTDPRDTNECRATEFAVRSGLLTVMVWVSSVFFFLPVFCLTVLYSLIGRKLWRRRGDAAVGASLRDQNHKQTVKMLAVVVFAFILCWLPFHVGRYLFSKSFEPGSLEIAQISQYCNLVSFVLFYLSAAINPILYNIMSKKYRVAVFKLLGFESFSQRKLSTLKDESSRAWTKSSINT
T1 sequence (O08725 whole entry): as above

Compound	Ratio [1]	Ratio [2]	Drug metabolism (Liver microsome)	inhibition (Rattus norvegicus [3])	CL (Rattus norvegicus [4])	Ratio [5]	Ratio [6]	Kp at 2 h [7]	concentration at 504 h [8]	F (Rattus norvegicus [9])	IC50 [10]	concentration at 504 h [11]	IC50 [12]	Ratio [13]	Efficacy [15]	IC50 [18]	IC50 [19]	Efficacy [25]	IC50 [26]	Efficacy [27]	also measured
COc1ccc(CNC(=O)c2cc(C#CC(C)(C)NC(C)=O)cnc2NCc2ccc3c(c2)OCO3)cc1Cl	0.6	8.6	81 pmol/min/mg	inactive	27.8 mL/min/kg	0.2	286	0.07	5670 nM	46.4%	3 nM	1890 nM	36.2 nM	2.9	> 95%	26 nM	6.6 nM	> 95%	34 nM	> 95%	concentration at 504 h [14]: 370 nM; Ratio [16]: 19; AUC (Rattus norvegicus [17]): 24901 ng·h/mL; AUC at 24 h [20]: 74700 ng·h/mL; Ratio [21]: 859; concentration at 504 h [22]: 132 nM; inhibition (Rattus norvegicus [23]): inactive; Ratio [24]: 58; fraction unbound at 4 h, 10 µM [28]: 0.01
Cc1ccc(CNC(=O)c2cc(C#CC(C)(C)O)cnc2NCc2ccc3c(c2)OCO3)cc1C(F)F	2	97	103 pmol/min/mg	inactive	12.3 mL/min/kg	0.7	324	0.21	272 nM	23.8%	0.44 nM	91 nM	11.6 nM	3.2	> 95%	5.4 nM	0.28 nM	> 95%	13 nM	> 95%	concentration at 504 h [14]: 57 nM; Ratio [16]: 68; AUC (Rattus norvegicus [17]): 1105 ng·h/mL; AUC at 24 h [20]: 3310 ng·h/mL; Ratio [21]: 972; concentration at 504 h [22]: 19 nM; inhibition (Rattus norvegicus [23]): inactive; Ratio [24]: 203; inhibition (Rattus norvegicus [29]): Active; fraction unbound at 4 h, 10 µM [28]: 0.01
COc1ccc(CNC(=O)c2cc(C3=C[C@@H]4CC[C@H](C3)N4C(C)=O)cnc2NCc2ccc3c(c2)OCO3)cc1Cl			39 pmol/min/mg								0.3 nM		32.8 nM		> 95%	9.8 nM	5.6 nM	> 95%	100 nM	> 95%	clearance [30]: 180 mL/min/kg; bioavailability [31]: 7.2%
